Measurements taken from ChEMBL document CHEMBL1132976, “Biarylcarbamoylindolines are novel and selective 5-HT(2C) receptor inverse agonists: identification of 5-methyl-1-[[2-[(2-methyl-3-pyridyl)oxy]- 5-pyridyl]carbamoyl]-6-trifluoromethylindoline (SB-243213) as a potential antidepressant/anxiolytic agent” (J Med Chem, 2000).

Legend:
[1] = biological target: T1, 5-hydroxytryptamine receptor 2C (Homo sapiens, UniProt P28335); experiment: Binding affinity towards human cloned 5-hydroxytryptamine receptor 2C in HEK293 cells, using [3H]mesulergine as radioligand.; assay type: cell-based
T1 sequence (P28335 whole entry): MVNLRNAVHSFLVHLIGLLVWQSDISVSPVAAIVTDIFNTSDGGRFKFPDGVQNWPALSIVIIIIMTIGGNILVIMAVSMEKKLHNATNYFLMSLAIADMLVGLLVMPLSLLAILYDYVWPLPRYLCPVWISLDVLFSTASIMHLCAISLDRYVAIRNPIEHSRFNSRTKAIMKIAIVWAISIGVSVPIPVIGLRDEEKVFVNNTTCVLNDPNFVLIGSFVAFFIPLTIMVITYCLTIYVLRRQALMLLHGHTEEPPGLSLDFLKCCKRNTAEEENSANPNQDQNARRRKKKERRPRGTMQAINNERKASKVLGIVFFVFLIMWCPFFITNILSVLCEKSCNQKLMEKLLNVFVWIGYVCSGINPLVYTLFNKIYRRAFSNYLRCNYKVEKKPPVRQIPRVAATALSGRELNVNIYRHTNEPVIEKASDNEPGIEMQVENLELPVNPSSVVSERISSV
Procedure, shortened: (§1)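 Competition binding at human cloned receptors expressed in HEK 293 cells. Radioligands: [3H]ketanserin for 5-HT2A, [3H]5-HT for 5-HT2B, [3H]mesulergine for 5-HT2C. Values are pKi, given as the mean of at least two determinations, each within 0.2 log unit of the mean.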

[2] = biological target: T2, 5-hydroxytryptamine receptor 2B (Homo sapiens, UniProt P41595); experiment: Binding affinities towards human cloned 5-hydroxytryptamine 2B receptor in HEK293 cells using [3H]5-HT as radioligand.; assay type: cell-based; procedure, shortened: as §1
[3] = biological target: 5-hydroxytryptamine receptor 2A (Homo sapiens, UniProt P28223); experiment: Binding affinity towards human cloned 5-hydroxytryptamine receptor 2A in HEK293 cells, using [3H]ketanserin as radioligand.; assay type: cell-based; procedure, shortened: as §1
[4] = biological target: Serotonin receptor (2b and 2c) (Homo sapiens) (UniProt P41595+P28335); experiment: Selectivity index determined from the binding affinities of 5-HT2C and 5-HT2B.; assay type: protein assay
[5] = biological target: Serotonin 2 receptors; 5-HT2a & 5-HT2c (Homo sapiens) (UniProt P28223+P28335); experiment: Selectivity index determined from binding affinities of 5-HT2C and 5-HT2A.; assay type: protein assay
Rattus norvegicus = experiment: Dose required to reverse mCPP induced hypolocomotion in rat after oral administration.; assay type: functional; details: read-out: ID50 (the source's name)
Procedure, shortened: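 Rat hypolocomotion model. The test compound was given orally, and mCPP was given at 7 mg/kg ip 30 min before the test. ID50 (mg/kg po) is the dose that reverses mCPP-induced hypolocomotion by 50%.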

Cytochrome P450 1A2 = biological target: T3, Cytochrome P450 1A2 (Homo sapiens, UniProt P05177); experiment: Inhibition of heterologously expressed human cytochrome P450 1A2.; assay type: ADME
T3 sequence (P05177 whole entry): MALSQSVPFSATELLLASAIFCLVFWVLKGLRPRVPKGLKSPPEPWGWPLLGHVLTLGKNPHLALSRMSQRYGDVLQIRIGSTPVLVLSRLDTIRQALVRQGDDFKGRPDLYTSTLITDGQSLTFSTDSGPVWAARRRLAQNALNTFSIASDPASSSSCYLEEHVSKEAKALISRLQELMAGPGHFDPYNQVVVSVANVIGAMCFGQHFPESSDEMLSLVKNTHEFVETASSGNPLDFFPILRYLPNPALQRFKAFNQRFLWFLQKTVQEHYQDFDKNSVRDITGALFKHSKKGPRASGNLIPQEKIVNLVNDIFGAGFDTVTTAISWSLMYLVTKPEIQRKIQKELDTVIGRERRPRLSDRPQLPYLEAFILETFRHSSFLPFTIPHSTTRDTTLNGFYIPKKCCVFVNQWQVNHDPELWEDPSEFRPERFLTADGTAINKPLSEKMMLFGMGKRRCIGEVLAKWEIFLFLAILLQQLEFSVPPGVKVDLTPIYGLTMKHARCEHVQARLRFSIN
Procedure, shortened: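 Heterologously expressed human CYP1A2 in an isoform-selective assay. Substrate: caffeine N3-demethylation at 500 µM, at the substrate Km.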

[6] = biological target: T2, 5-hydroxytryptamine receptor 2B; experiment: Displacement of [3H]5-HT from human 5-hydroxytryptamine 2B receptor expressed in HEK293 cells; assay type: cell-based; procedure, shortened: as §1

T2 sequence (P41595 whole entry): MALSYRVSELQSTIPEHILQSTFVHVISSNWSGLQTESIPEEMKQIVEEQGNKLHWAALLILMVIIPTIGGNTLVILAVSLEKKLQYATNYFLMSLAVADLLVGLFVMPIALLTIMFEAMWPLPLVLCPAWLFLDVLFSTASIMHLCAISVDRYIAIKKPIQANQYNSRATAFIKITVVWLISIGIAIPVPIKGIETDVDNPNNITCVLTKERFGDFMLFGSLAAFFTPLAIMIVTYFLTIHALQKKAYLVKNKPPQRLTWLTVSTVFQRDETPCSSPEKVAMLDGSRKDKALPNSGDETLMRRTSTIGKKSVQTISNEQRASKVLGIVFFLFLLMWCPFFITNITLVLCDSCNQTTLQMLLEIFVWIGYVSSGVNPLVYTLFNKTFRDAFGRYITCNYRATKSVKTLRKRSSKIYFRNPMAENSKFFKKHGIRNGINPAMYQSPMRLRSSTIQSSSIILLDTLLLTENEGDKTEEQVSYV
Sequence of 5-hydroxytryptamine receptor 2A (P28223 whole entry): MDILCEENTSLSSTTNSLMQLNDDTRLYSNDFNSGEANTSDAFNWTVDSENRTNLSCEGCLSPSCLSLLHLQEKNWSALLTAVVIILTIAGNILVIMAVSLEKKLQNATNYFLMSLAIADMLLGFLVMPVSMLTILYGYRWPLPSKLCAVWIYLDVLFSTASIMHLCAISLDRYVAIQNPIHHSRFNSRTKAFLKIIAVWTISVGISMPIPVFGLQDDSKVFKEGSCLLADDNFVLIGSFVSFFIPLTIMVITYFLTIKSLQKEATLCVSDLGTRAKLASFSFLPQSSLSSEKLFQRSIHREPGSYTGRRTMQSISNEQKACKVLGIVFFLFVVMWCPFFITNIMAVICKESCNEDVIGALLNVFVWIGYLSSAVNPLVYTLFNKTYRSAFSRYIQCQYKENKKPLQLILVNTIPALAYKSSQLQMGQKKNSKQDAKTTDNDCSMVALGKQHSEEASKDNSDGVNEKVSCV
Sequence of Serotonin 2 receptors; 5-HT2a & 5-HT2c (Homo sapiens) (P28223 whole entry, looked up, one chain of several): as the sequence (P28223 whole entry) above

COc1cc2c(cc1C(F)(F)F)N(C(=O)Nc1ccc(-c3ccncc3)cc1)CC2
Ki [1]: 5.01 nM | Ki [2]: 12.6 nM | Ki [3]: > 10000 nM | Selectivity [4]: 3 | Selectivity [5]: > 2000

COc1cc2c(cc1C(F)(F)F)N(C(=O)Nc1cc(-c3cccnc3)ccc1F)CC2
Ki [1]: 2000 nM | Ki [2]: 2000 nM | Ki [3]: 7940 nM | Selectivity [4]: 1 | Selectivity [5]: 4

COc1cc2c(cc1C(F)(F)F)N(C(=O)Nc1cc3c(c(-c4cccnc4)c1)OCC3)CC2
Ki [1]: 0.501 nM | Ki [2]: 7.94 nM | ED50 (Rattus norvegicus): 2 mg/kg | Ki [3]: 251 nM | Selectivity [4]: 16 | IC50 (Cytochrome P450 1A2): 2000 nM | Selectivity [5]: 500

COc1cc2c(cc1C(F)(F)F)N(C(=O)Nc1cccc(-c3cccnc3)c1)CC2
Ki [1]: 1 nM | Ki [2]: 7.94 nM | ED50 (Rattus norvegicus): 0.6 mg/kg | Ki [3]: 200 nM | Selectivity [4]: 8 | IC50 (Cytochrome P450 1A2): 4000 nM | Selectivity [5]: 200

COc1cc2c(cc1C(F)(F)F)N(C(=O)Nc1cccc(-c3cnccc3C)c1)CC2
Ki [1]: 0.631 nM | ED50 (Rattus norvegicus): 5 mg/kg | Ki [3]: 251 nM | inhibition at 1 µM (Cytochrome P450 1A2): 8% | Selectivity [5]: 400

COc1cc2c(cc1C(F)(F)F)N(C(=O)Nc1cccc(-c3ccccn3)c1)CC2
Ki [1]: 20 nM | Ki [3]: 501 nM | inhibition at 1 µM (Cytochrome P450 1A2): 3% | Selectivity [5]: 25

COc1cc2c(cc1C(F)(F)F)N(C(=O)Nc1cncc(-c3c(F)cccc3F)c1)CC2
Ki [1]: 25.1 nM | Ki [3]: > 10000 nM | Selectivity [4]: 4 | Ki [6]: 100 nM | Selectivity [5]: > 420

COc1cc2c(cc1C(F)(F)F)N(C(=O)Nc1ccc(-c3cccnc3)cc1)CC2
Ki [1]: 15.8 nM | Ki [2]: 10 nM | ED50 (Rattus norvegicus): > 10 mg/kg | Ki [3]: 3980 nM | Selectivity [4]: 0.6 | Selectivity [5]: 250

COc1cc2c(cc1C(F)(F)F)N(C(=O)Nc1ccc(C)c(-c3cnccc3C)c1)CC2
Ki [1]: 0.316 nM | Ki [2]: 3.98 nM | ED50 (Rattus norvegicus): 1.4 mg/kg | Ki [3]: > 6310 nM | Selectivity [4]: 12 | IC50 (Cytochrome P450 1A2): > 100000 nM | Selectivity [5]: > 20000

CCc1cc(NC(=O)N2CCc3cc(OC)c(C(F)(F)F)cc32)cc(-c2cccnc2)c1
Ki [1]: 0.631 nM | Ki [2]: 10 nM | ED50 (Rattus norvegicus): 1.2 mg/kg | Ki [3]: 200 nM | Selectivity [4]: 16 | IC50 (Cytochrome P450 1A2): 6000 nM | Selectivity [5]: 320

CSc1cc2c(cc1C(F)(F)F)N(C(=O)Nc1cccc(-c3ccncc3)c1)CC2
Ki [1]: 3.16 nM | Ki [3]: 158 nM | Selectivity [4]: 8 | Ki [6]: 25.1 nM | Selectivity [5]: 50

COc1cc2c(cc1C(F)(F)F)N(C(=O)Nc1ccc(Cl)c(-c3cccnc3)c1)CC2
Ki [1]: 5.01 nM | Ki [2]: 25.1 nM | ED50 (Rattus norvegicus): 5.5 mg/kg | Ki [3]: 1260 nM | Selectivity [4]: 5 | IC50 (Cytochrome P450 1A2): 73000 nM | Selectivity [5]: 250

COc1cc2c(cc1C(F)(F)F)N(C(=O)Nc1cc(F)c(C)c(-c3cccnc3)c1)CC2
Ki [1]: 0.631 nM | Ki [2]: 7.94 nM | ED50 (Rattus norvegicus): > 5 mg/kg | Ki [3]: 1580 nM | Selectivity [4]: 13 | Selectivity [5]: 1600

COc1cc2c(cc1C(F)(F)F)N(C(=O)Nc1cccc(-c3cccnc3)c1C)CC2
Ki [1]: 25.1 nM | Ki [3]: 398 nM | Selectivity [5]: 16

COc1cc2c(cc1C(F)(F)F)N(C(=O)Nc1cc(Br)cc(-c3cccnc3)c1)CC2
Ki [1]: 2 nM | Ki [2]: 20 nM | ED50 (Rattus norvegicus): 5 mg/kg | Ki [3]: > 1000 nM | Selectivity [4]: 10 | IC50 (Cytochrome P450 1A2): 7000 nM | Selectivity [5]: > 500

COc1cc2c(cc1C(F)(F)F)N(C(=O)Nc1ccc(Cl)c(-c3cnccc3C)c1)CC2
Ki [1]: 0.631 nM | ED50 (Rattus norvegicus): 1.4 mg/kg | Ki [3]: > 1000 nM | IC50 (Cytochrome P450 1A2): 11000 nM | Selectivity [5]: > 1500

COc1cc2c(cc1C(F)(F)F)N(C(=O)Nc1cncc(-c3ccc(F)cc3)c1)CC2
Ki [1]: 6.31 nM | ED50 (Rattus norvegicus): 10 mg/kg | Ki [3]: 251 nM | Ki [6]: 63.1 nM | Selectivity [5]: 40

COc1cc2c(cc1C(F)(F)F)N(C(=O)Nc1cccc(-c3cccnc3)c1Cl)CC2
Ki [1]: 10 nM | Ki [2]: 5.01 nM | Ki [3]: 251 nM | Selectivity [4]: 0.5 | Selectivity [5]: 25

COc1cc2c(cc1C(F)(F)F)N(C(=O)Nc1ccc(Oc3cccnc3)nc1)CC2
Ki [1]: 1.26 nM | Ki [2]: 20 nM | ED50 (Rattus norvegicus): 0.7 mg/kg | Ki [3]: 100 nM | Selectivity [4]: 16 | Selectivity [5]: 80

COc1cc2c(cc1C(F)(F)F)N(C(=O)Nc1cccnc1)CC2
IC50 (Cytochrome P450 1A2): 20 nM | Selectivity [5]: 120

COc1ccc(NC(=O)N2CCc3cc(OC)c(C(F)(F)F)cc32)cc1-c1cccnc1
Ki [1]: 0.501 nM | Ki [2]: 15.8 nM | ED50 (Rattus norvegicus): 1.2 mg/kg | Ki [3]: 200 nM | Selectivity [4]: 30 | Inhibition (Cytochrome P450 1A2): 3% | Selectivity [5]: 400

CSc1cc2c(cc1C(F)(F)F)N(C(=O)Nc1cccc(-c3cccnc3)c1)CC2
Ki [1]: 1.58 nM | Ki [3]: 79.4 nM | Selectivity [4]: 5 | Ki [6]: 7.94 nM | Selectivity [5]: 50

COc1cc2c(cc1C(F)(F)F)N(C(=O)Nc1ccc(C)c(-c3cccnc3)c1)CC2
Ki [1]: 1 nM | Ki [2]: 5.01 nM | ED50 (Rattus norvegicus): 1.6 mg/kg | Ki [3]: 5010 nM | Selectivity [4]: 5 | IC50 (Cytochrome P450 1A2): 7000 nM | Selectivity [5]: 5000

COc1cc2c(cc1C(F)(F)F)N(C(=O)Nc1cc(-c3ccccc3)cc(-c3cccnc3)c1)CC2
Ki [1]: 2.51 nM | Ki [2]: 15.8 nM | ED50 (Rattus norvegicus): > 5 mg/kg | Ki [3]: 631 nM | Selectivity [4]: 6 | Selectivity [5]: 250

COc1cc2c(cc1C(F)(F)F)N(C(=O)Nc1cccc(-c3c(C)ccnc3C)c1)CC2
Ki [1]: 2.51 nM | Ki [2]: 12.6 nM | Ki [3]: 200 nM | Selectivity [4]: 5 | Selectivity [5]: 80

COc1cc2c(cc1C(F)(F)F)N(C(=O)Nc1cncc(-c3cc(F)cc(F)c3)c1)CC2
Ki [1]: 79.4 nM | Ki [3]: 1260 nM | Selectivity [4]: 6 | Ki [6]: 501 nM | Selectivity [5]: 15
